In paper PMC9041360 (RSC Advances, 2021):
Read-outs that look alike come from different tables or passages of the source.

Assays:
HeLa cells [1] = conditions: read-out: IC50 cytotoxicity against HeLa cells; HeLa cells ref 40; cited from earlier work
HeLa cells [2] = test: Recovery experiments; assay type: cell-based, human; conditions: 5 and 10 μM, exposure 1–8 h, then 48 h recovery, MTT
[3] = system: Aspergillus fumigatus (BCC020_2845); test: Antifungal activity, broth two-fold microdilution; assay type: cell-based; conditions: 30 °C, 48 h, tested 75 to 0.036 μM; NA = no activity at 75 μM
Procedure, shortened: (§1)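 Two-fold broth microdilution per CLSI M100-S20. Compounds were serially diluted from 75 to 0.036 μM in Mueller Hinton broth with 2% glucose. Inoculum from an overnight culture, about 5 × 10^5 CFU mL−1 final. Incubated aerobically at 30 °C for 48 h. Solvent control: medium with 50% DMSO in methanol. Fluconazole (32 to 0.0625 μg mL−1) served as positive control. MIC was the lowest concentration showing some growth inhibition. Triplicate.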

HeLa cells [4] = test: Cellular morphology by light microscopy; assay type: cell-based, human; conditions: 48 h of exposure, concentrations from 2.5 to 20 μM
Procedure, shortened: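 HeLa cells in RPMI were seeded at 5 × 10^3 cells per well on poly-D-lysine-coated glass-bottom imaging plates. Next day they were treated with 20, 5 or […] μM test compound. Live-cell imaging used an inverted microscope with an incubation chamber supplied with 5% CO2 and a 100× oil objective. Images were taken after 48 h of treatment.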

HeLa cells [5] = test: Membrane damage by LDH leakage; assay type: cell-based, human
Procedure, shortened: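 HeLa cells were seeded at 1 × 10^4 per well. At 30 min, 45 min, 1, 2, 3 and 6 h after treatment, LDH release was measured with the CytoTOX One membrane-integrity kit. Lysis solution gave maximum leakage. Fluorescence (ex 560/em 590) was expressed as percent of maximum LDH leakage.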

[6] = system: Alternaria alternata (BCC020_0609); test: Antifungal activity, broth two-fold microdilution; assay type: cell-based; conditions: 30 °C, 48 h, tested 75 to 0.036 μM; NA = no activity at 75 μM
Procedure, shortened: as §1

[7] = system: Saccharomyces cerevisiae P23; test: Membrane permeabilization assay; assay type: cell-based; conditions: S. cerevisiae, 5 and 10 μM
Procedure, shortened: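 S. cerevisiae P23 was grown aerobically in YEPG at 30 °C to mid-log phase (OD450 about 0.5). Cells were harvested, washed and resuspended to OD450 about 0.2 in 0.15 M citrate–phosphate buffer, pH 6.0, with 0.5% glucose and 10 μM propidium iodide. Test compound was added at 1, 5 or 10 μM final. PI uptake was followed as fluorescence (ex 515/em 620) at 25 °C. Controls: 10 μM melittin (positive) and buffer (baseline). Two sets of experiments, with no background subtraction.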

HeLa cells [8] = test: Cytotoxicity testing using MTT, dose–response; assay type: cell-based, human
Procedure, shortened: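 HeLa cells grown in RPMI 1640 with 10% FBS, 2 mM L-glutamine and 1% antibiotics at 37 °C, 5% CO2. Seeded at 10 × 10^3 cells per well and left to adhere overnight. The whole medium was replaced with test compound in medium for 48 h. MTT (4 mg mL−1 in PBS) was added for 4 h, then cells were centrifuged and formazan dissolved in DMSO. Absorbance at 590/640 nm. Viability given as percent of untreated control.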

[9] = Lipid bilayer experiments; conditions: planar DOPC/DOPE membranes, 50 mV
Procedure, shortened: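 Black lipid bilayers were painted from 3% (w/v) DOPC/DOPE 2:1 (w/w) in n-decane/butanol 9:1 across a 0.5 mm aperture. Both compartments held 10 mM Tris, 1 M KCl, pH 7.4, at 25 °C. Test compound (5 or 10 μM) was added to the cis side. Current was recorded with Ag/AgCl electrodes at 50 mV, cis positive, with traces of 120 s.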

| Substance | IC50 (HeLa cells [1]) [µM] | cell viability after compound washout and recovery (in words) (HeLa cells [2]) | MIC A. fumigatus [3] [µM] | cellular morphology (in words) (HeLa cells [4]) | LDH leakage (in words) (HeLa cells [5]; early time points up to 2 h) | LDH accumulated in the medium, % of positive control (HeLa cells [5]; only after 3 h) | MIC A. alternata [6] [µM] | membrane permeabilization, PI entry into yeast cells (in words) [7] | reduction of cell viability / inhibition (HeLa cells [8]; MTT, 48 h, at higher concentrations (5–20 μM)) [%] | IC50 (HeLa cells [8]; read-out: IC50 against HeLa cells (MTT assay), 48 h treatment) [µM] | pore-forming activity / membrane permeabilization (in words) ([9]; 5 μM) | typical transmembrane electrical current ([9]; 10 μM) |
| --- | --- | --- | --- | --- | --- | --- | --- | --- | --- | --- | --- | --- |
| Iturin A | 1.73 | – | – | – | – | – | – | – | – | – | – | – |
| minutissamide A [Compound 1] | – | easily tolerated by the cells for the first two hours | 37.5 | cell shrinkage and membrane rupture | No LDH leakage | up to 30% | 75 | No membrane disruption was detectable | 70 | 2.8 | almost completely inactive | about 10 pA |
